Measured values from ChEMBL document CHEMBL4118262, “Synthesis and biological evaluation of novel N-substituted nipecotic acid derivatives with an alkyne spacer as GABA uptake inhibitors” (Bioorg Med Chem, 2018).

Columns and labels:
[1] = target: Sodium- and chloride-dependent GABA transporter 1 (Mus musculus) (UniProt P31648); assay: Inhibition of [2H10]NO 711 binding to mouse GAT1 expressed in HEK293 cell membranes assessed as remaining NO711 binding at 100 uM after 40 mins by LC-ESI-MS-MS analysis relative to control
GABA transporter 4 = target: T1, GABA transporter 4 (Mus musculus, UniProt P31650); assay: Inhibition of mouse GAT4 expressed in HEK293 cells assessed as decrease in [3H]GABA uptake preincubated for 25 mins followed by [3H]GABA addition measured after 4 mins by liquid scintillation counting analysis; type: cell-based
T1 sequence (P31650 whole entry): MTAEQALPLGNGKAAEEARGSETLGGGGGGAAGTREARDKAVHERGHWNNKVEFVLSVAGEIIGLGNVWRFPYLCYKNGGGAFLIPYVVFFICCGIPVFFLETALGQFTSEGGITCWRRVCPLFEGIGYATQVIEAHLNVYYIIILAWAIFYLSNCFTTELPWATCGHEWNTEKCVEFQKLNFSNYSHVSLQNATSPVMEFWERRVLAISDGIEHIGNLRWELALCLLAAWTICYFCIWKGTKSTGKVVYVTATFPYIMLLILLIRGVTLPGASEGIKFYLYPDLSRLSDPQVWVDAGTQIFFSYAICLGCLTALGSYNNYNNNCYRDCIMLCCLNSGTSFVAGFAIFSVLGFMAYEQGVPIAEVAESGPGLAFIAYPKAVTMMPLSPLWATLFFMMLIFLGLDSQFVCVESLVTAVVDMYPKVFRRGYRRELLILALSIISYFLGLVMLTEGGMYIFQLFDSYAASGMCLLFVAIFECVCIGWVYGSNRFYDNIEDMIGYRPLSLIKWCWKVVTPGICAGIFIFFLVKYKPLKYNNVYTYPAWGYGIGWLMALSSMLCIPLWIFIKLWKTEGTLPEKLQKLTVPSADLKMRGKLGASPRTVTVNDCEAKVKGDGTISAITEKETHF
Method in brief: (§1)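 [³H]GABA uptake assay in HEK cells expressing the mGAT subtype named in the line, run in triplicate. Potencies are given as pIC₅₀ ± SEM. No SEM is given where only one triplicate measurement was made. Where 100 µM test compound left uptake at or above 50% (pIC₅₀ ≤ 4.00), the percent remaining [³H]GABA uptake at 100 µM is reported instead.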

[2] = target: T2, Sodium- and chloride-dependent GABA transporter 1 (Mus musculus, UniProt P31648); assay: Inhibition of mouse GAT1 expressed in HEK293 cells assessed as decrease in [3H]GABA uptake preincubated for 25 mins followed by [3H]GABA addition measured after 4 mins by liquid scintillation counting analysis; type: cell-based; method in brief: as §1
[3] = target: T2, Sodium- and chloride-dependent GABA transporter 1; assay: Inhibition of [2H10]NO 711 binding to mouse GAT1 expressed in HEK293 cell membranes after 40 mins by LC-ESI-MS-MS analysis
Method in brief: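 MS Binding Assay on mGAT1 expressed in HEK cells, with NO711 as marker. Run in triplicate. Results are reported as pKi ± SEM. Where only one triplicate measurement was made, no SEM is given.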

[4] = tested on: betaine/GABA transporter BGT1 (mGAT2, Slc6a12) (Mus musculus); assay: Inhibition of mouse GAT2 expressed in HEK293 cells assessed as decrease in [3H]GABA uptake at 100 uM preincubated for 25 mins followed by [3H]GABA addition measured after 10 mins by liquid scintillation counting analysis relative to control; design: scale not given: the % may be the effect or the level left
[5] = target: T3, GABA transporter 4 (Mus musculus) (UniProt P31650); assay: Inhibition of mouse GAT4 expressed in HEK293 cells assessed as decrease in [3H]GABA uptake at 100 uM preincubated for 25 mins followed by [3H]GABA addition measured after 4 mins by liquid scintillation counting analysis relative to control; type: cell-based; design: scale not given: the % may be the effect or the level left; method in brief: as §1
T3 sequence (whole entry): T1 sequence (P31650 whole entry)

[6] = tested on: GABA transporter mGAT3 (Slc6a13) (Mus musculus); assay: Inhibition of mouse GAT3 expressed in HEK293 cells assessed as decrease in [3H]GABA uptake at 100 uM preincubated for 25 mins followed by [3H]GABA addition measured after 4 mins by liquid scintillation counting analysis relative to control; design: scale not given: the % may be the effect or the level left
[7] = target: Sodium- and chloride-dependent GABA transporter 1 (Mus musculus) (UniProt P31648); assay: Inhibition of mouse GAT1 expressed in HEK293 cells assessed as decrease in [3H]GABA uptake at 100 uM preincubated for 25 mins followed by [3H]GABA addition measured after 4 mins by liquid scintillation counting analysis relative to control; type: cell-based; design: scale not given: the % may be the effect or the level left; method in brief: as §1

Compound	Activity [1] [%]	IC50 (GABA transporter 4) [µM]	IC50 [2] [µM]	Ki [3] [µM]	Activity [4] [%]	Activity [5] [%]	Activity [6] [%]	Activity [7] [%]
COc1ccc(C(OCCN2CCC[C@H](C(=O)O)C2)(c2ccc(OC)cc2)c2ccc(OC)cc2C)cc1	59	1.66	64.6					
COc1ccc(C(/C=C/CN2CCCC(C(=O)O)C2)(c2ccc(OC)cc2)c2ccc(OC)cc2)cc1 (configuration not stated)				14.8				
COc1ccc(C(OCCN2CCCC(C(=O)O)C2)(c2ccc(OC)cc2C)c2ccc(OC)cc2C)cc1 (configuration not stated)		8.51	67.6	38				
COc1ccc(C(C#CCN2CCCC(C(=O)O)C2)(c2ccc(OC)cc2)c2ccc3sccc3c2)cc1 (racemic)		12	11	1.91				
COc1ccc(C(CC#CCN2CCCC(C(=O)O)C2)(c2ccc(OC)cc2)c2ccc(OC)cc2)cc1 (racemic)		17.4	52.5	37.2				
O=C(O)C1CCCN(CCC#CC(c2ccccc2)(c2ccccc2)c2ccccc2)C1 (racemic)			0.427	0.0912	66	64	61	
COc1ccc(C(C#CCN2CCCC(C(=O)O)C2)(c2ccc(OC)cc2)c2nccs2)cc1 (racemic)				77.6	84	79	82	68
C=C=C(CN1CCCC(C(=O)O)C1)C(c1ccc(OC)cc1)(c1ccc(OC)cc1)c1ccc(OC)cc1 (racemic)	57	49			77			69
COc1ccc(C(C#CCN2CCCC(C(=O)O)C2)(c2ccc(OC)cc2)c2ccsc2)cc1 (racemic)		34.7	25.1	5.25	70			
O=C(O)C1CCCN(CC#CCC(c2ccccc2)(c2ccccc2)c2ccccc2)C1 (racemic)		70.8	35.5	14.5	66		50	
COc1ccc(CC(C#CCN2CCCC(C(=O)O)C2)(c2ccc(OC)cc2)c2ccc(OC)cc2)cc1 (racemic)		36.3	13.2	1.91	53			
COc1ccc(C(C#CCN2CCCC(C(=O)O)C2)(c2ccc(OC)cc2)c2ccc3c(c2)OCO3)cc1 (racemic)		51.3	22.9	4.9				
COc1ccc(C(C#CCN2CCCC(C(=O)O)C2)c2ccc(OC)cc2)cc1 (racemic)		23.4	3.72	1.1	80			
COc1ccc(C(C#CCCN2CCCC(C(=O)O)C2)(c2ccc(OC)cc2)c2ccc(OC)cc2)cc1 (racemic)		25.7	15.8	2.75				
COc1ccc(C(C#CCN2CCCC(C(=O)O)C2)(Cc2ccccc2)c2ccc(OC)cc2)cc1 (racemic)		41.7	8.32	2.14	67			
COc1ccc(C(C#CCN2CCCC(C(=O)O)C2)(c2ccc(OC)cc2)c2ccc(OC)cc2)cc1 (racemic)		29.5	14.5	4.37				
C=C=C(CN1CCCC(C(=O)O)C1)C(c1ccccc1)(c1ccccc1)c1ccccc1 (racemic)	70				87	54	80	62
COc1ccc(C(C#CCN2CCCC(C(=O)O)C2)(c2ccc(OC)cc2)c2nccn2C)cc1 (racemic)	83				106	91	103	80
COc1ccc(C(O)(C#CCN2CCCC(C(=O)O)C2)c2ccc(OC)cc2)cc1 (racemic)	59				72	69	74	66
